Screens from PubChem BioAssay.
Only some compounds are listed: those with a hit (about 2.3% of all), similar ones and a draw of the others.
Rtt109 HAT inh – C. albicans Rtt109 histone acetyltransferase inhibition; Q5AAJ8; purified Rtt109/Vps75, ThioGlo CoA-SH fluorescence, 4 h; inhibition, % at 34.9 µM; 0.16% of 330,000 active;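 active means inhibition of at least 50% in every replicate; inconclusive means best replicate reaches 50% inhibition but some replicates fall short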
Target sequence (Q5AAJ8 whole entry, looked up): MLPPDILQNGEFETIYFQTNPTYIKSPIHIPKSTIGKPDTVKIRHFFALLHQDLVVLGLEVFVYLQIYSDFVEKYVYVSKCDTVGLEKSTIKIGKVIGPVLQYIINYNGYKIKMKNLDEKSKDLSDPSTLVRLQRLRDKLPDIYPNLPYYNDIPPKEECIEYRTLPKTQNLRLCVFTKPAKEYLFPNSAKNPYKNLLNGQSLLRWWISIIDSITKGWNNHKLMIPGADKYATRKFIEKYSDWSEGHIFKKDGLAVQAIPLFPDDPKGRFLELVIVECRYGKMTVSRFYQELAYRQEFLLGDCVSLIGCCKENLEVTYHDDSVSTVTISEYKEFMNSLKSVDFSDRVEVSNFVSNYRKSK
Env fusion inh – blocks HIV Env-driven cell-cell fusion; HeLa-JRFL Env/CEM21 cell fusion, luciferase; inhibition, % at 12.3 µM; 1.1% of 360,000 active; AID 651610;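 active means mean replicate inhibition score of at least 50 and every replicate individually at or above 50; inconclusive means only one of the two criteria met; inactive means mean below 50 and not all replicates reaching 50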;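 further: 0% = plate neutral controls and 100% = maraviroc near 300 nM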
PAX8 inh HTS – lowers PAX8-driven luciferase in RMG-I cells; RMG-I TPO-luciferase reporter, SteadyGlo, 24 h; inhibition, % at 12.6 µM; 1.2% of 360,000 active; AID 652154;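 active means mean replicate inhibition at least 60% with every replicate also reaching 60%; inconclusive means only one of the two criteria is met; inactive means mean below 60% and not all replicates reaching 60%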;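 further: luciferase light reporting Pax8 driven TPO promoter activity; plate controls were median of neutral control wells for no effect and mitoxantrone controls for full effect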
Arr AP2 block – inhibitors of human beta-arrestin and AP2 interaction; 0.31% of 340,000 active; AID 504490; inhibition, % at 10 µM; FITC-arrestin peptide / GST-AP2 beads, flow cytometry; AP2 beta2 appendage carries R879A mutation;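 active means inhibition above a set limit, near 3 SD of compounds lacking own fluorescence, cut at about 54% in these data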;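 further: plate controls were DMSO wells for no effect and 5 µM unlabelled arrestin peptide for full effect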
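System: GST-AP2 R879A bound to glutathione beads, E. coli-expressed. Also added: 50 nM FITC-arrestin peptide. Schedule: compound with beads 12 min RT, then probe 1 h RT. Signal: bead flow cytometry, FITC channel. Read-out basis: percent response.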
PfHsp90 yeast 2 – inhibits growth of yeast expressing Plasmodium falciparum Hsp90; inhibition, % at 9.4 µM; S. cerevisiae expressing PfHsp90, BacTiter-Glo ATP, 48 h; yeast lacking PDR1 and PDR3 efflux regulators; 0.32% of 310,000 active;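 active means every replicate shows inhibition above about 80%, whatever the replicate mean, limit read from the data; inconclusive means mean inhibition reaches the set limit but some replicate falls short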;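 further: 0% = DMSO neutral controls and 100% = 20 µM radicicol positive controls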
Glyco luc inh – blocks N-linked glycosylation in D54 reporter cells; D54 ERlucT glycosylation luciferase reporter, 24 h; percent of 100 nM tunicamycin response; reporter increase, % at 12.5 µM; 0.23% of 360,000 active;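 active means mean luciferase reporter signal, scaled so untreated is 0 and the glycosylation-blocking control 100, at or above a set limit in every replicate; inconclusive means mean reaches the limit but not every replicate does; inactive means mean below the limit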;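 further: luciferase carries N-glycosylation sites so blocking glycosylation raises the light; 0% = median of neutral control wells and 100% = median of 100 nM tunicamycin wells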
Starred values were filed as active, the others as inactive; ? = inconclusive; nt = no result shown; + = active, no number; [ ] = remark or other dose.

SMILES | Rtt109 HAT inh | Env fusion inh | PAX8 inh HTS | Arr AP2 block | PfHsp90 yeast 2 | Glyco luc inh
O=C(/C=C/N1CCOCC1)c1ccc(-c2ccccc2)cc1 | 19.7 | nt | nt | -8.9 | 105.9* | -2.2
CCC(=O)NC[C@H]1[C@@H](c2ccccc2)[C@H](CO)N1C(=O)C1CCC1 | nt | nt | -4.8 | nt | nt | nt
CC(C)=CCN(C(=O)C#Cc1ccccc1)[C@H](CO)c1ccccc1 | nt | 27.6[16.7 µM] | 105.1* | nt | nt | nt
OC[C@H]1Nc2ccc(C#Cc3ccc(F)cc3)cc2[C@H]2[C@@H]1CCN2Cc1ccc2c(c1)OCO2 | nt | nt | -21.8 | nt | nt | nt
Cc1cccn2c(=O)c3cc(C(=O)N4CCCC(C)C4)sc3nc12 (centres undefined) | -30.3 | 5.6 | -9.0 | -16.4 | 40.8 | -0.5
CCNc1nc(Oc2ccc(C(=O)OC)cc2)nc(N(C)C)n1 | -8.9 | nt | nt | 1.9 | -12.0 | -0.8
CN1c2ccc(C#Cc3cccnc3)cc2[C@@H]2[C@@H](CCN2S(=O)(=O)c2cccc(F)c2)[C@@H]1CO | nt | nt | 10.9 | nt | nt | nt
Cc1ccc(S(=O)(=O)N(C)C[C@@H]2Oc3ccc(NC(=O)CCC(F)(F)F)cc3CC(=O)N([C@@H](C)CO)C[C@@H]2C)cc1 | -2.5 | nt | 12.4 | -2.2 | -12.4 | 33.3*
Cc1ccc(CN2CCN(CC(=O)NCc3ccccc3)CC2)cc1 | 53.2* | 12.8 | 8.7 | 7.8 | 13.0 | 1.4
O=C(C[C@H]1CC[C@H]2NC[C@H](O)COC[C@@H]2O1)Nc1ccc(-c2ccccc2)cc1 | nt | -0.3[16.7 µM] | -6.9 | nt | nt | nt
Cc1nn(CC(=O)Nc2ccc3c(c2)OCO3)c(C)c1Cl | -3.2 | -2.5 | -6.5 | -5.9 | 37.6 | 2.6
C[C@@H]1CN([C@@H](C)CO)C(=O)c2cc(NC(=O)Nc3ccc(C(F)(F)F)cc3)ccc2O[C@@H](C)CCCCO[C@H]1CN(C)S(=O)(=O)c1cccs1 | nt | 16.4[16.7 µM] | 34.6 | nt | nt | nt
Cc1ccnc(NC(=O)c2ccc(Cl)c(NC(=O)c3ccccc3C)c2)c1 | -0.1 | nt | nt | -10.6 | -3.4 | -4.3
O=C(C[C@@H]1CC[C@H]2[C@@H](COC[C@@H](O)CN2CC2CCCCC2)O1)NCC1CC1 | nt | nt | 1.9 | nt | nt | nt
COc1ccc(S(=O)(=O)Nc2ccc3c(c2)C(=O)N([C@@H](C)CO)C[C@H](C)[C@@H](CN(C)Cc2ccccc2)OCCCC[C@H](C)O3)cc1 | nt | 25.8[16.7 µM] | 2.0 | nt | nt | nt
C[C@@H]1CCCCO[C@@H](CN(C)Cc2ccc3c(c2)OCO3)[C@@H](C)CN([C@@H](C)CO)C(=O)c2cc(N(C)C)ccc2O1 | nt | -0.7[16.7 µM] | 9.1 | nt | nt | nt
FC(F)(F)c1cnc(NNC(=S)Nc2ccc(Cl)cc2)c(Cl)c1 | 2.0 | 55.0* | 76.2* | -2.8 | 12.2 | 1.5
COc1ccccc1CNC(=O)CC1C(=O)NCCN1C1Cc2ccccc2C1 (centres undefined) | 1.5 | 8.5 | 17.8 | 27.6 | -4.9 | 0.2
CC(C)NC(=O)N(C)C[C@@H]1OCCCC[C@@H](C)Oc2ccc(NC(=O)Cc3ccccc3)cc2C(=O)N([C@@H](C)CO)C[C@@H]1C | nt | -5.4[16.7 µM] | 4.3 | nt | nt | nt
COc1ccc(S(=O)(=O)Nc2ccc3c(c2)C(=O)N([C@H](C)CO)C[C@H](C)[C@H](CN(C)Cc2ccc(C(F)(F)F)cc2)OCCCC[C@H](C)O3)cc1 | nt | 46.9[16.7 µM] | 108.0* | nt | nt | nt
CC1CCC(C(C)C)C(OC(=O)Cn2c(-c3ccc(F)cc3)[n+](C)c3ccccc32)C1 (centres undefined) | 6.3 | 65.5* | 94.2* | 35.1 | 4.6 | 13.8
C[C@@H]1CN([C@H](C)CO)S(=O)(=O)c2ccc(C#Cc3ccccc3F)cc2O[C@@H]1CN(C)CC1CCOCC1 | nt | -6.5[16.7 µM] | 37.0 | nt | nt | nt
Cc1ccc(S(=O)(=O)Nc2ccc3c(c2)C(=O)N([C@H](C)CO)C[C@@H](C)[C@@H](CN(C)Cc2ccc4c(c2)OCO4)OCCCC[C@@H](C)O3)cc1 | nt | 13.5[16.7 µM] | 97.0* | nt | nt | nt
COC(=O)[C@]12C[C@H](CC(=O)NCCC(C)C)C(=O)N(Cc3ccc4c(c3)OCO4)C1=C[C@H](C(C)(C)C)O[C@@H]2C | nt | -11.5 | 5.8 | nt | nt | nt
Cc1ccc(NC(=O)c2ccncc2)cc1S(=O)(=O)N(C)C | 11.1 | nt | -11.1 | 1.8 | -1.3 | 1.0
SMILES | Rtt109 HAT inh | Env fusion inh | PAX8 inh HTS | Arr AP2 block | PfHsp90 yeast 2 | Glyco luc inh
COc1ccc2[nH]c(=O)c3c(c2c1)OC(C)(C)C=C3 | 8.1 | 136.0* | -24.8 | 17.6 | nt | -8.1
CCC(=O)N1CC2(C1)CN(C(=O)CN1CCOCC1)[C@@H](CO)c1c2c2ccc(OC)cc2n1C | nt | nt | -2.6 | nt | nt | nt
CC(NCCCOc1cccc2ccccc12)c1ccccc1 (centres undefined) | 2.1 | 74.9* | 7.0 | -23.1 | 21.2 | -5.7
COc1cc2nc(C3CCC3)nc(N3CCN(c4ccccc4OC)CC3)c2cc1OC | 2.7 | nt | 88.6* | 1.2 | 36.9 | -7.0
C/C(=N\NC(=O)C(c1ccccc1)c1ccccc1)c1ccc(O)cc1 | 21.4 | -57.4 | 1.8 | 10.1 | 9.5 | -1.4
COc1ccccc1N=Nc1nc(-c2ccccc2)c(-c2ccccc2)[nH]1 | 4.4 | -87.6 | 6.0 | 3.9 | 4.5 | 6.9
O=C(C[C@@H]1CC[C@H]2[C@@H](COC[C@@H](O)CN2Cc2cccc(C(F)(F)F)c2)O1)NCc1ccc(F)cc1 | nt | nt | 97.7* | nt | nt | nt
C[C@H](CO)N1C[C@H](C)[C@@H](CN(C)C(=O)c2cnccn2)Oc2ncc(/C=C/c3ccccc3)cc2C1=O | nt | 20.5[16.7 µM] | nt | nt | nt | nt
COC(=O)c1ccsc1NC(=O)CCS(=O)(=O)c1ccc(Cl)cc1 | -5.6 | 5.2 | 82.9* | 4.0 | -6.4 | -9.3
COc1cc2c(cc1OC)C(c1c(-c3c(Cl)cccc3Cl)noc1C)=NCC2 | nt | -9.5 | 10.2 | nt | nt | -1.1
COC(=O)c1ccsc1NC(=O)CS(=O)(=O)c1ccccc1 | 16.2 | -10.8 | -11.1 | 21.4 | nt | 0.3
COc1ccccc1NC(=O)N[C@H]1C=C[C@H](CC(=O)N[C@@H](C)c2ccccc2)O[C@@H]1CO | nt | 0.1[16.7 µM] | -0.5 | nt | nt | nt
NC(N)=N/N=C/c1ccc2cccc(OCc3ccccc3)c2n1 | -8.3 | -28.9 | 6.8 | -8.9 | 6.9 | 29.1*
CC(=C/c1ccccc1)/C=N/n1c(-c2ccncc2)n[nH]c1=S | 7.6 | 64.3* | -40.7 | -9.1 | 14.5 | -9.6
O=C(Nc1nc2cc3c(cc2s1)OCCO3)c1ccco1 | 7.6 | 58.2* | nt | 12.8 | 53.4 | -22.9
CCCC#Cc1cnc2c(c1)C(=O)N([C@H](C)CO)C[C@@H](C)[C@H](CN(C)C(=O)c1ccc(F)cc1)O2 | nt | 1.3[16.7 µM] | nt | nt | nt | nt
Cc1ccc(C)c(C(=O)CN2C(=O)c3ccccc3S2(=O)=O)c1 | -17.3 | nt | nt | -9.2 | 1.0 | -17.8
C[C@@H]1CCCCO[C@H](CN(C)Cc2ccc(C(F)(F)F)cc2)[C@H](C)CN([C@H](C)CO)C(=O)c2cc(NS(=O)(=O)c3cccs3)ccc2O1 | nt | 59.6*[16.7 µM] | 99.3* | nt | nt | nt
Cc1nnc(Sc2cc(NCCCO)c([N+](=O)[O-])c3nonc23)s1 | + | -4.6 | 75.3* | 1.3 | -5.2 | 5.7
Cc1ccc(S(=O)(=O)Nc2ccc3c(c2)C(=O)N([C@H](C)CO)C[C@H](C)[C@@H](CN(C)S(=O)(=O)c2ccc(Cl)cc2)OCCCC[C@H](C)O3)cc1 | nt | 31.2[16.7 µM] | 94.9* | nt | nt | nt
CC(C)=CCNc1ncnc2c1c(C#N)cn2C1OC(CO)C(O)C1O (centres undefined) | -4.8 | 58.0* | 87.2* | 1.9 | -10.2 | 2.3
